What all share (test): Isothermal titration calorimetry
Format in all cases: binding
Conditions in all cases: read-out: Values shown are Kd
In general terms: ITC needs no label: the signal is the heat of the interaction.

In one assay the target is O13. An outline of the steps: (§1)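 N-terminally His6-tagged VLR ectodomains were expressed in Hi5 insect cells or by transient transfection of 293S cells, then purified by Ni-NTA and Superdex75 size exclusion. Protein was dialysed overnight into the ITC buffer, and lyophilised glycans were dissolved in the dialysate. Cell concentration was set by A280 with calculated extinction coefficients. Titration used 16 injections of 2.45 μL (1 s each, 180 s apart) at 5 μCal reference power. The single-site fit gave Kd and ΔH.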

The target in another assay is RBC36. Put shortly: as §1
For the next assay, the target named is Tn4-22. Put shortly:
as §1

For a further assay, the target named is UEA-1. Put shortly:
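Commercial UEA-1 lectin was dialysed overnight into the ITC buffer, and lyophilised glycans were dissolved in the dialysate. Cell concentration was set by A280 with a calculated extinction coefficient. Titration used 16 injections of 2.45 μL (1 s duration, 180 s spacing) at 5 μCal reference power. Integrated peaks were fitted to a single-site model to give Kd and ΔH.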

SMILES strings stand for the structures. pKd: −log10 of the molar value.

What is called pKd is the negative decadic logarithm of the Kd, by convention in mol/L. `CC(=O)N[C@H]1C(O)O[C@H](CO)[C@@H](O[C@@H]2O[C@H](CO)[C@H](O)[C@H](O)[C@H]2O[C@@H]2O[C@@H](C)[C@@H](O)[C@@H](O)[C@@H]2O)[C@@H]1O` (stereo partly drawn) [H-trisaccharide, blood group H-trisaccharide type II, Fucα1-2Galβ1-4GlcNAc]: the negative logarithm of the Kd (pKd) at O13 was 5.59; on RBC36, 5.08; on Tn4-22, 5.16; on UEA-1, 5.09.
Turning to `C[C@@H]1O[C@@H](O[C@H]2[C@H](O[C@H]3[C@H](O)[C@@H](O)C(O)O[C@@H]3CO)O[C@H](CO)[C@H](O)[C@@H]2O)[C@@H](O)[C@H](O)[C@@H]1O` (stereo partly drawn) [2′-fucosyllactose, 2′-fucosyllactose, Fucα1-2Galβ1-4Glc], the values for the negative logarithm of the Kd (pKd) at RBC36 and at UEA-1 were 4.24 and 4.90, respectively.
For `CC(=O)N[C@H]1C(O)O[C@H](CO)[C@@H](O[C@@H]2O[C@H](CO)[C@H](O)[C@H](O)[C@H]2O[C@@H]2O[C@@H](C)[C@@H](O)[C@@H](O)[C@@H]2O)[C@@H]1O[C@@H]1O[C@@H](C)[C@@H](O)[C@@H](O)[C@@H]1O` (stereo partly drawn) [Lewis-Y, Lewis-Y antigen tetrasaccharide, Fucα1-2Galβ1-4(Fucα1-3)GlcNAc], on UEA-1, the negative-log Kd (pKd) is 4.70.
For `CC(=O)N[C@H]1[C@H](O[C@H]2[C@@H](O)[C@@H](CO)O[C@@H](O[C@H]3[C@H](O)[C@@H](O)C(O)O[C@@H]3CO)[C@@H]2O)O[C@H](CO)[C@@H](O[C@@H]2O[C@H](CO)[C@H](O)[C@H](O)[C@H]2O)[C@@H]1O` (stereo partly drawn) [LNnT, lacto-N-neotetraose, Galβ1-4GlcNAcβ1-3Galβ1-4Glc], the pKd on O13 was 3.80; on Tn4-22 it was 4.79.

Source of the values: paper PMC5677568 (Structure (London, England : 1993), 2017).
